Experimental data from ChEMBL document CHEMBL2157922, “Synthesis and antifungal activity of diverse C-2 pyridinyl and pyridinylvinyl substituted quinolines” (2012).
Values after ≈ are worked out from the molar mass of the structure shown.

Tests used:
Cryptococcus neoformans [1] = experiment: Antifungal activity against Cryptococcus neoformans IM 00319 after 48 hrs by broth microdilution technique; type: functional; conditions: IM 00319, 48 h
In short: (§1)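 C. neoformans was tested by 96-well RPMI-1640 microdilution, with DMSO-matched growth and sterility control wells. Plates were incubated 48 h at 30 °C in a moist, dark chamber and read at OD405. % inhibition = 100 − (CTW − SCW)/(GCW − SCW), in duplicate. For the clinical isolates, MIC80 and MIC50 are the lowest concentrations giving 80% and 50% inhibition.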

Candida albicans [2] = experiment: Antifungal activity against Candida albicans CCC 130 after 24 hrs by broth microdilution technique; conditions: CCC 130, 24 h
Cryptococcus neoformans [3] = experiment: Antifungal activity against Cryptococcus neoformans ATCC 32264 after 48 hrs by broth microdilution technique; type: functional; conditions: ATCC 32264, 48 h
In short: (§2)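 Yeasts were tested by CLSI broth microdilution in RPMI-1640 buffered to pH 7.0 with MOPS, with compound from 250 down to 0.98 in DMSO stocks. Trays were held at 30 °C in a moist, dark chamber. MIC100, the lowest concentration giving total visual inhibition against the growth control, was read by eye at 48 h.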

Candida albicans [4] = experiment: Antifungal activity against Candida albicans CCC 127 after 48 hrs by broth microdilution technique; type: functional; conditions: CCC 127, 48 h
Candida albicans [5] = experiment: Antifungal activity against Candida albicans CCC 126 after 48 hrs by broth microdilution technique; type: functional; conditions: CCC 126, 48 h
Cryptococcus neoformans [6] = experiment: Antifungal activity against Cryptococcus neoformans ATCC 32264 at 3.9 ug/ml after 48 hrs; type: functional; conditions: ATCC 32264, 48 h; in short: as §1
Aspergillus fumigatus = experiment: Antifungal activity against Aspergillus fumigatus ATCC 26934 after 48 hrs by broth microdilution technique; type: functional; conditions: ATCC 26934, 48 h
In short: (§3)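 Moulds and dermatophytes were run by CLSI broth microdilution in MOPS-buffered RPMI-1640 at pH 7.0. Aspergillus was incubated at 30 °C and dermatophytes at 28–30 °C, in a moist, dark chamber. MIC100, the lowest concentration with no visible growth, was read visually at a time set by growth of the control fungus.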

Nannizzia gypsea = experiment: Antifungal activity against Microsporum gypseum CCC 115 after 48 hrs by broth microdilution technique; type: functional; conditions: CCC 115, 48 h; in short: as §3
Pichia kudriavzevii = experiment: Antifungal activity against Candida krusei CCC 117 after 48 hrs by broth microdilution technique; type: functional; conditions: CCC 117, 48 h
Candida albicans [7] = experiment: Antifungal activity against Candida albicans CCC 128 after 48 hrs by broth microdilution technique; type: functional; conditions: CCC 128, 48 h
Cryptococcus neoformans [8] = experiment: Antifungal activity against Cryptococcus neoformans IM 972751 after 48 hrs by broth microdilution technique; type: functional; conditions: IM 972751, 48 h; in short: as §1
[9] = test system: Trichophyton mentagrophytes; experiment: Antifungal activity against Trichophyton mentagrophytes ATCC 9972 after 48 hrs by broth microdilution technique; type: functional; conditions: ATCC 9972, 48 h; in short: as §3
Aspergillus flavus = experiment: Antifungal activity against Aspergillus flavus ATCC 9170 after 48 hrs by broth microdilution technique; type: functional; conditions: ATCC 9170, 48 h; in short: as §3
Cryptococcus neoformans [10] = experiment: Antifungal activity against Cryptococcus neoformans IM 972724 after 48 hrs by broth microdilution technique; type: functional; conditions: IM 972724, 48 h; in short: as §1
Cryptococcus neoformans [11] = experiment: Antifungal activity against Cryptococcus neoformans ATCC 32264 at 15.6 ug/ml after 48 hrs; type: functional; conditions: ATCC 32264, 48 h; in short: as §1
Candida albicans [12] = experiment: Antifungal activity against Candida albicans ATCC 10231 at 7.8 ug/ml after 24 hrs; type: functional; conditions: ATCC 10231, 24 h
In short: (§4)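 C. albicans was grown in 96-well RPMI-1640 broth microdilution with compound wells diluted from DMSO stocks. Growth wells with matched DMSO and sterility wells were included. After 24 h at 30 °C in a moist, dark chamber, OD405 was read. % inhibition = 100 − (CTW − SCW)/(GCW − SCW) OD, done in duplicate.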

Trichophyton rubrum = experiment: Antifungal activity against Trichophyton rubrum CCC 113 after 48 hrs by broth microdilution technique; type: functional; conditions: CCC 113, 48 h
Cryptococcus neoformans [13] = experiment: Antifungal activity against Cryptococcus neoformans IM 983036 after 48 hrs by broth microdilution technique; type: functional; conditions: IM 983036, 48 h; in short: as §1
Saccharomyces cerevisiae = experiment: Antifungal activity against Saccharomyces cerevisiae ATCC 9763 after 48 hrs by broth microdilution technique; type: functional; conditions: ATCC 9763, 48 h; in short: as §2
Candida albicans [14] = experiment: Antifungal activity against Candida albicans CCC 129 after 48 hrs by broth microdilution technique; type: functional; conditions: CCC 129, 48 h
Cryptococcus neoformans [15] = experiment: Antifungal activity against Cryptococcus neoformans ATCC 32264 at 31.2 ug/ml after 48 hrs; type: functional; conditions: ATCC 32264, 48 h; in short: as §1
Candida parapsilosis = experiment: Antifungal activity against Candida parapsilosis CCC 124 after 48 hrs by broth microdilution technique; type: functional; conditions: Lodderomyces parapsilosis, CCC 124, 48 h
Nakaseomyces glabratus = experiment: Antifungal activity against Candida glabrata CCC 115 after 48 hrs by broth microdilution technique; type: functional; conditions: CCC 115, 48 h
Cryptococcus neoformans [16] = experiment: Antifungal activity against Cryptococcus neoformans IM 983040 after 48 hrs by broth microdilution technique; type: functional; conditions: IM 983040, 48 h; in short: as §1
Candida tropicalis = experiment: Antifungal activity against Candida tropicalis CCC 131 after 48 hrs by broth microdilution technique; type: functional; conditions: CCC 131, 48 h
Candida albicans [17] = experiment: Antifungal activity against Candida albicans CCC 125 after 48 hrs by broth microdilution technique; type: functional; conditions: CCC 125, 48 h
Aspergillus niger = experiment: Antifungal activity against Aspergillus niger ATCC 9029 after 48 hrs by broth microdilution technique; type: functional; conditions: ATCC 9029, 48 h; in short: as §3
Candida albicans [18] = experiment: Antifungal activity against Candida albicans CCC 130 after 48 hrs by broth microdilution technique; type: functional; conditions: CCC 130, 48 h
Candida albicans [19] = experiment: Antifungal activity against Candida albicans ATCC 10231 at 31.2 ug/ml after 24 hrs; type: functional; conditions: ATCC 10231, 24 h; in short: as §4
Candida albicans [20] = experiment: Antifungal activity against Candida albicans ATCC 10231 at 15.6 ug/ml after 24 hrs; type: functional; conditions: ATCC 10231, 24 h; in short: as §4
Candida albicans [21] = experiment: Antifungal activity against Candida albicans ATCC 10231 after 48 hrs by broth microdilution technique; type: functional; conditions: ATCC 10231, 48 h; in short: as §2
Cryptococcus neoformans [22] = experiment: Antifungal activity against Cryptococcus neoformans IM 042074 after 48 hrs by broth microdilution technique; type: functional; conditions: IM 042074, 48 h; in short: as §1

MIC50 (Cryptococcus neoformans [1]): 7.8 µg/mL (≈ 33.3 µM)
MIC80 (Cryptococcus neoformans [1]): 15.6 µg/mL (≈ 66.6 µM)
MIC50 (Candida albicans [2]): 31.2 µg/mL (≈ 133 µM)
MIC (Cryptococcus neoformans [3]): 31 µg/mL (≈ 132 µM)
MIC50 (Cryptococcus neoformans [3]): 3.9 µg/mL (≈ 16.6 µM)
MIC80 (Cryptococcus neoformans [3]): 15.6 µg/mL (≈ 66.6 µM)
MIC50 (Candida albicans [4]): 62.5 µg/mL (≈ 267 µM)
MIC80 (Candida albicans [4]): 62.5 µg/mL (≈ 267 µM)
MIC50 (Candida albicans [5]): 15.6 µg/mL (≈ 66.6 µM)
MIC80 (Candida albicans [5]): 31.2 µg/mL (≈ 133 µM)
MIC (Aspergillus fumigatus): 62 µg/mL (≈ 265 µM)
MIC (Nannizzia gypsea): 62 µg/mL (≈ 265 µM)
MIC50 (Pichia kudriavzevii): 31.2 µg/mL (≈ 133 µM)
MIC80 (Pichia kudriavzevii): 62.5 µg/mL (≈ 267 µM)
MIC50 (Candida albicans [7]): 31.2 µg/mL (≈ 133 µM)
MIC80 (Candida albicans [7]): 62.5 µg/mL (≈ 267 µM)
MIC50 (Cryptococcus neoformans [8]): 3.9 µg/mL (≈ 16.6 µM)
MIC80 (Cryptococcus neoformans [8]): 15.6 µg/mL (≈ 66.6 µM)
MIC [9]: 62 µg/mL (≈ 265 µM)
MIC (Aspergillus flavus): 62 µg/mL (≈ 265 µM)
MIC50 (Cryptococcus neoformans [10]): 3.9 µg/mL (≈ 16.6 µM)
MIC80 (Cryptococcus neoformans [10]): 7.8 µg/mL (≈ 33.3 µM)
MIC (Trichophyton rubrum): 62 µg/mL (≈ 265 µM)
MIC50 (Cryptococcus neoformans [13]): 3.9 µg/mL (≈ 16.6 µM)
MIC80 (Cryptococcus neoformans [13]): 7.8 µg/mL (≈ 33.3 µM)
MIC (Saccharomyces cerevisiae): 62 µg/mL (≈ 265 µM)
MIC50 (Candida albicans [14]): 31.2 µg/mL (≈ 133 µM)
MIC80 (Candida albicans [14]): 62.5 µg/mL (≈ 267 µM)
MIC50 (Candida parapsilosis): 15.6 µg/mL (≈ 66.6 µM)
MIC80 (Candida parapsilosis): 31.2 µg/mL (≈ 133 µM)
MIC50 (Nakaseomyces glabratus): 62.5 µg/mL (≈ 267 µM)
MIC80 (Nakaseomyces glabratus): 62.5 µg/mL (≈ 267 µM)
MIC50 (Cryptococcus neoformans [16]): 3.9 µg/mL (≈ 16.6 µM)
MIC80 (Cryptococcus neoformans [16]): 7.8 µg/mL (≈ 33.3 µM)
MIC50 (Candida tropicalis): 15.6 µg/mL (≈ 66.6 µM)
MIC80 (Candida tropicalis): 31.2 µg/mL (≈ 133 µM)
MIC50 (Candida albicans [17]): 62.5 µg/mL (≈ 267 µM)
MIC80 (Candida albicans [17]): 125 µg/mL (≈ 533 µM)
MIC (Aspergillus niger): 250 µg/mL (≈ 1070 µM)
MIC80 (Candida albicans [18]): 62.5 µg/mL (≈ 267 µM)
MIC (Candida albicans [21]): 62 µg/mL (≈ 265 µM)
MIC50 (Candida albicans [21]): 7.8 µg/mL (≈ 33.3 µM)
MIC80 (Candida albicans [21]): 15.6 µg/mL (≈ 66.6 µM)
MIC50 (Cryptococcus neoformans [22]): 3.9 µg/mL (≈ 16.6 µM)
MIC80 (Cryptococcus neoformans [22]): 7.8 µg/mL (≈ 33.3 µM)
Structure (SMILES): CCc1ccc2nc(-c3ccccn3)ccc2c1
MFC (Cryptococcus neoformans [3]): 125 µg/mL (≈ 533 µM)
inhibition at 3.9 µg/mL (Cryptococcus neoformans [6]): 50%
MFC (Aspergillus fumigatus): 125 µg/mL (≈ 533 µM)
MFC (Nannizzia gypsea): 62 µg/mL (≈ 265 µM)
MFC [9]: 62 µg/mL (≈ 265 µM)
MFC (Aspergillus flavus): 125 µg/mL (≈ 533 µM)
inhibition at 15.6 µg/mL (Cryptococcus neoformans [11]): 80%
inhibition at 7.8 µg/mL (Candida albicans [12]): 50%
MFC (Trichophyton rubrum): 62 µg/mL (≈ 265 µM)
MFC (Saccharomyces cerevisiae): 250 µg/mL (≈ 1070 µM)
inhibition at 31.2 µg/mL (Cryptococcus neoformans [15]): 80%
MFC (Aspergillus niger): > 250 µg/mL
inhibition at 31.2 µg/mL (Candida albicans [19]): 80%
inhibition at 15.6 µg/mL (Candida albicans [20]): 80%
MFC (Candida albicans [21]): 250 µg/mL (≈ 1070 µM)
